According to ChEMBL document CHEMBL3397044, “Discovery and in vitro and in vivo profiles of N-ethyl-N-[2-[3-(5-fluoro-2-pyridinyl)-1H-pyrazol-1-yl]ethyl]-2-(2H-1,2,3-triazol-2-yl)-benzamide as a novel class of dual orexin receptor antagonist” (Bioorg Med Chem, 2015):
Values after ≈ are worked out from the molar mass of the structure shown. Active and inactive are the calls of the source. The rule behind the calls is not given here.

Assays:
[1] = Solubility in pH 6.8 phosphate buffer; format: physicochemical
Summary of the method: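 Aqueous solubility measured in pH 6.8 phosphate buffer.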

[2] = Drug metabolism in dog liver microsomes at 5 uM after 15 mins; format: ADME, Canis lupus familiaris; details: read-out: Drug metabolism
Summary of the method: (§1)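 Liver microsomes at 1 mg protein/mL with 5 µM compound, incubated 15 min. Value reported as percentage of compound metabolized.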

[3] = target: T1, Orexin/Hypocretin receptor type 1 (Rattus norvegicus) (UniProt P56718); assay: Antagonist activity against rat OX1 receptor assessed as reduction in [Ala6,12]orexin-A-induced intracellular Ca2+ mobilization incubated for 30 mins by Fluo-4 AM dye based fluorescence assay; format: functional, cell-based
T1 sequence (whole entry): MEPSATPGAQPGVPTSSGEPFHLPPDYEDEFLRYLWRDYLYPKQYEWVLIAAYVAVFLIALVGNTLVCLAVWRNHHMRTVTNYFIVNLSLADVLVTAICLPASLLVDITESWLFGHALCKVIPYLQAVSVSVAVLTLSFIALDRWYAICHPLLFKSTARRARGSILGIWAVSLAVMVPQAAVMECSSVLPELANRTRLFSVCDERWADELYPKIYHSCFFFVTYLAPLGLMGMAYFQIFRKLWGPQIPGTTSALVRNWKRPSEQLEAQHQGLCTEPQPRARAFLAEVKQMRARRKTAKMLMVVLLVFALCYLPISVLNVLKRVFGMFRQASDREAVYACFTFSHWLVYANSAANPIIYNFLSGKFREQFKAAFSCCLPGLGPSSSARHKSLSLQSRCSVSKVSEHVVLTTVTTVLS
Summary of the method: (§2)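 Cells seeded at 2.4 × 10⁴/well and cultured for 18 h. Compound added for 30 min at room temperature. Peak fluorescence minus basal was normalised to the maximal [Ala6,12]orexin-A response. Kb = IC50/(1+[L]/EC50). At least three independent runs in duplicate; mean ± SE.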

[4] = Half life in dog at 0.5 mg/kg, iv; format: ADME, organism-based, Canis lupus familiaris; set-up: dose 0.5 mg/kg, route intravenous; details: in vivo
Summary of the method: (§3)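 Male dogs given 0.5 mg/kg iv (n = 3). Vd and CL derived from the iv profile. T1/2 = ln2·Vd/CL.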

[5] = Volume of distribution in dog at 0.5 mg/kg, iv; format: ADME, organism-based, Canis lupus familiaris; set-up: dose 0.5 mg/kg, route intravenous; details: in vivo; summary of the method: as §3
Rattus norvegicus [6] = assay: Sleep promoting effect in free moving Wistar rat with chronically implanted electrodes assessed as reduction in latency until total sleep at 3 to 30 mg/kg, ip by polysomnogram recordings method; format: functional, organism-based
Summary of the method: (§4)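 Male Wistar rats, 10 weeks old, implanted under pentobarbital with frontal and parietal EEG screw electrodes plus EMG. Recovered ≥7 days, then singly housed and acclimated, tethered and freely moving. Dosed ip between 18:50 and 19:00, before lights-off. EEG filtered 0.16–30 Hz, EMG 5.3–1000 Hz, scored in 8-s epochs. Sleep latency = first 15 consecutive sleep epochs. Analysed over 2 h; n = 8–10; Dunnett or Steel tests.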

[7] = target: T2, Orexin receptor type 2 (Rattus norvegicus) (UniProt P56719); assay: Antagonist activity against rat OX2 receptor assessed as reduction in [Ala6,12]orexin-A-induced intracellular Ca2+ mobilization incubated for 30 mins by Fluo-4 AM dye based fluorescence assay; format: functional, cell-based; summary of the method: as §2
T2 sequence (whole entry): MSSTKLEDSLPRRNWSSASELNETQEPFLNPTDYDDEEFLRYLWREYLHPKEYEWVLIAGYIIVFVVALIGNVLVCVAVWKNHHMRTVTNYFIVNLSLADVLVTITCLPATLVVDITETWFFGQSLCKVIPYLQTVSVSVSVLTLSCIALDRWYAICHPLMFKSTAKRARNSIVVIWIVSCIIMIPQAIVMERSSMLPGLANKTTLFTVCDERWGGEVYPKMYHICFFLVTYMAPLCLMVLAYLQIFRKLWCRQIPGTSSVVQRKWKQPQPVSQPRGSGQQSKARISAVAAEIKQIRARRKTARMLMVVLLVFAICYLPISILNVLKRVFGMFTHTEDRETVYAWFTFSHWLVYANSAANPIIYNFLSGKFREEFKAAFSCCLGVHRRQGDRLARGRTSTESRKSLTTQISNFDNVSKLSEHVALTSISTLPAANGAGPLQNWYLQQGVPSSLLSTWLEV

[8] = Oral bioavailability in Sprague-Dawley rat at 10 mg/kg; format: ADME, organism-based; details: in vivo
Summary of the method: (§5)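 Fasted male rats dosed orally at 10 mg/kg, and male dogs at 3 mg/kg (n = 3). Tmax read from the oral profile. F calculated against the iv arm (rat 2 mg/kg, dog 0.5 mg/kg).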

[9] = Clearance in Sprague-Dawley rat at 2 mg/kg, iv; format: ADME, organism-based; set-up: dose 2 mg/kg, route intravenous; details: in vivo
Summary of the method: (§6)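 Fasted male Sprague–Dawley rats (n = 3) given 2 mg/kg iv. Vd and CL taken from the iv profile. T1/2 calculated as ln2·Vd/CL.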

[10] = Tmax in dog at 3 mg/kg, po; format: ADME, organism-based, Canis lupus familiaris; set-up: dose 3 mg/kg, route oral; details: in vivo; summary of the method: as §5
Rattus norvegicus [11] = assay: Sleep promoting effect in ip dosed free moving Wistar rat with chronically implanted electrodes assessed as by polysomnogram recordings method; details: read-out: MED
[12] = Drug excretion in rat bile; format: ADME, tissue-based; details: read-out: Drug excretion
[13] = Half life in Sprague-Dawley rat at 2 mg/kg, iv; format: ADME, organism-based; set-up: dose 2 mg/kg, route intravenous; details: in vivo; summary of the method: as §6
[14] = Oral bioavailability in dog at 3 mg/kg; format: ADME, organism-based, Canis lupus familiaris; details: in vivo; summary of the method: as §5
[15] = Ratio of drug level in CSF to plasma in Sprague-Dawley rat at 10 mg/kg, po
Rattus norvegicus [16] = assay: Toxicity in Sprague-Dawley rat assessed as effect on rotarod performance at 3 to 30 mg/kg, ip administered 30 mins prior to the test by rotarod test; details: in vivo, 0.5 h
Rattus norvegicus [17] = assay: Sleep promoting effect in free moving Wistar rat with chronically implanted electrodes assessed as increase in duration of REM sleep at 10 and 30 mg/kg, ip after 2 hrs by polysomnogram recordings method; format: functional, organism-based; set-up: dose 30 mg/kg; summary of the method: as §4
[18] = Clearance in dog at 0.5 mg/kg, iv; format: ADME, organism-based, Canis lupus familiaris; set-up: dose 0.5 mg/kg, route intravenous; details: in vivo; summary of the method: as §3
[19] = Cmax in free moving Wistar rat with chronically implanted electrodes 3 mg/kg, ip after 0.33 hrs; format: ADME, organism-based; set-up: dose 3 mg/kg, route intraperitoneal; details: in vivo
[20] = system: Ribosyldihydronicotinamide dehydrogenase (NQO2) (Homo sapiens); assay: Binding affinity to MT3 receptor (unknown origin) at 10 uM
[21] = Ratio of drug level in brain to plasma in Sprague-Dawley rat at 10 mg/kg, po; details: read-out: BPR
[22] = Tmax in Sprague-Dawley rat at 10 mg/kg, po; format: ADME, organism-based; set-up: dose 10 mg/kg, route oral; details: in vivo; summary of the method: as §5
[23] = Drug metabolism in human liver microsomes at 5 uM after 15 mins; format: ADME; details: read-out: Drug metabolism; summary of the method: as §1
Rattus norvegicus [24] = assay: Sleep promoting effect in free moving Wistar rat with chronically implanted electrodes assessed as increase in duration of NREM sleep at 10 and 30 mg/kg, ip by polysomnogram recordings method; format: functional, organism-based; set-up: dose 30 mg/kg; summary of the method: as §4
[25] = Volume of distribution in Sprague-Dawley rat at 2 mg/kg, iv; format: ADME, organism-based; set-up: dose 2 mg/kg, route intravenous; details: in vivo; summary of the method: as §6
[26] = Drug excretion in rat urine; format: ADME; details: read-out: Drug excretion
[27] = Drug metabolism in rat liver microsomes at 5 uM after 15 mins; format: ADME; details: read-out: Drug metabolism; summary of the method: as §1

SMILES: CCN(CCn1ccc(-c2ccc(F)cn2)n1)C(=O)c1ccccc1-n1nccn1
- solubility [1]: 30.2 µg/mL (≈ 74.5 µM)
- metabolised at 0.25 h, 5 µM [2]: 7.3%
- Kb [3]: 5.08 nM
- half-life [4]: 57.7 min
- Vd [5]: 0.745 L/kg
- Activity (Rattus norvegicus [6]): Dose-dependent effect
- Kb [7]: 6.06 nM
- bioavailability [8]: 14.9%
- clearance [9]: 66 mL/min/kg
- Tmax [10]: 40 min
- minimal effective dose (Rattus norvegicus [11]): 3 mg/kg
- dose excreted [12]: 0.2%
- half-life [13]: 17.9 min
- bioavailability [14]: 80.2%
- Kp [15]: 0.06
- Activity (Rattus norvegicus [16]): Non-toxic
- Activity (Rattus norvegicus [17]): inactive
- clearance [18]: 9.97 mL/min/kg
- Cmax [19]: 728 nM
- Activity [20]: 66%
- Kp [21]: 0.17
- Tmax [22]: 50 min
- metabolised at 0.25 h, 5 µM [23]: 24.1%
- Activity (Rattus norvegicus [24]): Active
- Vd [25]: 1.71 L/kg
- dose excreted [26]: 0.4%
- metabolised at 0.25 h, 5 µM [27]: 79.9%
